Data on eight compounds can be found in ChEMBL document CHEMBL1152330, “Cytotoxic triterpenoid alkaloids from Buxus microphylla” (J Nat Prod, 2009).

The subject of one experiment is HepG2. The experiment can be described thus: Cytotoxicity against human HepG2 cells after 72 hrs by MTT assay. The class given is functional, cell-based. The following applies: HepG2, 72 h. In short, it runs like this:
(§1)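 Cells grown in RPMI-1640 with 10% heat-inactivated bovine serum, L-glutamine, penicillin/streptomycin and 10 mM HEPES pH 7.4, at 37 °C, 5% CO2. Seeded, allowed to adhere 24 h, then exposed at 0.01–100 µg/mL (tenfold steps) for 72 h, triplicate wells. MTT 4 h, SDS–isobutanol–HCl solubilization 12–20 h. OD 570 nm versus DMSO controls. IC50 by LOGIT.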
(Tetrazolium dyes change colour on reduction, which living cells bring about.)

A further experiment relates to K562. The experiment can be described thus: Cytotoxicity against human K562 cells after 72 hrs by MTT assay. The class given is functional, cell-based. The following applies: K562, 72 h. The method in brief:
as §1

The term IC50 denotes the concentration that gives 50% inhibition. With `C/C=C1/C(=O)C[C@@]2(C)[C@@H]3CCC4C(C)(C)[C@@H](NC)CC[C@@]45C[C@@]35CC[C@]12C` (stereo partly specified), the IC50 is over 100 µM in the experiment on HepG2 and 1.7 µM with K562.

With `C=C1C2CC[C@@H]3[C@]4(CC[C@]5(C)/C(=C\C)C(=O)C[C@@]35C)C[C@]24CC[C@@H]1NC` (stereo partly specified) [BIXMICROPHYLLINE B], the results for the IC50 in the experiment with HepG2 and in the experiment with K562 were 0.78 µM and 0.37 µM, respectively.

For `C=C1C2CC[C@@H]3[C@]4(CC[C@]5(C)[C@@H](C(C)=O)[C@H](O)C[C@@]35C)C[C@]24CC[C@@H]1N(C)C` (stereo partly specified) [BUXIPPINE K], the IC50 in the experiment with HepG2 came to 57.1 µM; with K562 it was 35.3 µM.

Take `C[C@@H]([C@H]1[C@H](OC(=O)c2ccccc2)C[C@@]2(C)[C@@H]3CCC4[C@@]5(CC[C@H](NC(=O)c6ccccc6)[C@@]4(C)CO)C[C@@]35CC[C@]12C)N(C)C` (stereo partly specified) [BUXMICROPHYLLINE E]: the IC50 was 39.7 µM in the experiment on HepG2 and over 100 µM with K562.

With `CC(C)C(=O)N[C@H]1CC[C@]23C[C@]24CC[C@]2(C)[C@@H]([C@H](C)N(C)C)[C@H](OC(=O)c5ccccc5)C[C@@]2(C)[C@@H]4C=CC3[C@]1(C)CO` (stereo partly specified) [BUXMICROPHYLLINE F], the IC50 in the experiment with HepG2 was found to be 20.1 µM; with K562, 2.95 µM.

For the compound `COc1ccc(/C=C/C(=O)N[C@H]2CC[C@]34C[C@]35CC[C@]3(C)[C@@H]([C@H](C)N(C)C)[C@H](O)C[C@@]3(C)[C@@H]5CCC4[C@]2(C)CO)cc1O` (stereo partly specified) [BUXMICROPHYLLINE G], the IC50 in the experiment on HepG2 came out at 0.89 µM; in the experiment on K562 it was 4.44 µM.

With `C=C1C2CC[C@@H]3[C@]4(CC[C@]5(C)[C@@H](C(C)=O)[C@H](O)C[C@@]35C)C[C@]24CC[C@@H]1NC` (stereo partly specified) [CYCLOMICROBUXININE], the IC50 in the experiment with HepG2 and in the experiment with K562 was over 100 µM each time.

Regarding `C/C=C1\C(=O)C[C@@]2(C)[C@@H]3CCC4C(C)(C)[C@@H](NC)CC[C@@]45C[C@@]35CC[C@]12C` (stereo partly specified) [Z-buxenone], the IC50 in the experiment on HepG2 turned out to be 14.9 µM; with K562 it was 5.61 µM.
